The list is not random: actives were taken first. Their share in the collection is about 11%.
Diaphorase act: counter-screen for diaphorase-based assays: diaphorase activators and chemical reducers; actives 0.005% (n = 190,000); activation factor at 20 µM; AID 1229; Diaphorase/resazurin coupled assay, resorufin fluorescence, 16 min; stronger effect = higher value; 1 = vehicle wells, 0 = NADH-free wells;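 active means diaphorase activity raised at least twofold by the compound at 20 µM; inactive means activation factor below 2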
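Measured by – red resorufin fluorescence at 544/590 nm excitation/emission · Test system – Clostridium kluyveri diaphorase, purified enzyme · Incubation – reaction time 16 min, room temperature · Buffer or medium – 50 mM HEPES pH 7.4 with 4.542 mM MgCl2, 0.005% Tween 20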
L major viab: reduces viability of Leishmania major promastigotes; resazurin fluorescence viability; inhibition, % at 10 µM; actives 9% (n = 200,000); AID 1063;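 further: promastigotes grown with compound for 44 hours at 28 °C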
WT yeast gro inh: growth inhibition of WT yeast, mitochondrial fusion screen | inhibition, % at 10 µM | mitochondrial fusion phenotypic screen, WT strain | actives 2.1% (n = 190,000); in the data active means inhibition above about 58%; tested in S. cerevisiae
G6PDH counter: L. mesenteroides G6PDH inhibition counter-screen. inhibition, % at 5 µM. actives 0.12% (n = 200,000). AID 1020. Purified L. mesenteroides G6PDH, diaphorase/resazurin coupled fluorescence, 45 min
Diaph inh CS: inhibits diaphorase or chemically oxidizes, flagging diaphorase assay artifacts; diaphorase resazurin-to-resorufin fluorescence, NADH, 16 min; bacterial (C. kluyveri) enzyme, not human; inhibition, % at 20 µM; actives 0.69% (n = 190,000); AID 1217;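 active means primary screen inhibition at 20 µM above a set limit, cut at about 50% in these data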
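System: Diaphorase enzyme from Clostridium kluyveri | Amount: Enzyme working solution with 0.14 U/mL diaphorase | Benchmarks: No-NADH positive control and DMSO neutral control | Signal: Fluorescence of resorufin formed from resazurin, Ex 544/Em 590 nm | Schedule: 16-min room-temperature incubation before reading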
A number is an active result. Unless noted, no stated cut-off is given here; in the data, active means inhibition above about 50%; inactive means the rest.

How did COc1ccccc1/C=C\C=N\n1c(-c2ccc(Cl)cc2)n[nH]c1=S do in these assays?
Diaphorase act: inactive; L major viab: inactive; WT yeast gro inh: inactive; G6PDH counter: inactive; Diaph inh CS: inactive

What do the screens show for `COc1ccc(Cn2ccnc2)cc1Br`?
Diaphorase act: inactive; L major viab: 71.5; WT yeast gro inh: inactive; G6PDH counter: inactive; Diaph inh CS: inactive

Results for CCOC(=O)c1sc2nc(N3CCCC3)c3c(c2c1N)CC(C)(C)OC3 ?
Diaphorase act: inactive; L major viab: inactive; WT yeast gro inh: inactive; G6PDH counter: inactive; Diaph inh CS: inactive

What do the screens show for `CCOc1cc(Br)ccc1S(=O)(=O)N1CCC(C(N)=O)CC1`?
Diaphorase act: inactive; L major viab: inactive; WT yeast gro inh: inactive; G6PDH counter: inactive; Diaph inh CS: inactive

Results for COCCCNC(=S)N1CCN(C(=O)c2ccco2)CC1 ?
Diaphorase act: inactive; L major viab: inactive; WT yeast gro inh: inactive; G6PDH counter: inactive; Diaph inh CS: inactive

How did Cc1cc(-c2ccccc2)nc(Cl)c1C#N do in these assays?
Diaphorase act: inactive; L major viab: 70; WT yeast gro inh: inactive; G6PDH counter: inactive; Diaph inh CS: inactive

Results for Cc1ccc(Cl)cc1NC(=S)N(Cc1ccccc1)Cc1cccnc1 ?
Diaphorase act: inactive; L major viab: 99; WT yeast gro inh: inactive; G6PDH counter: inactive; Diaph inh CS: inactive

Results for Cc1ccccc1CN1CCN(CC2CC3C=CC2C3)CC1 (stereo not drawn) ?
Diaphorase act: inactive; L major viab: 87.4; WT yeast gro inh: inactive; G6PDH counter: inactive; Diaph inh CS: inactive

Results for CCc1ccc(NC(=O)N(C2CCC(C)CC2)C2CCN(C(C)=O)CC2)cc1 (stereo not drawn) ?
Diaphorase act: inactive; L major viab: inactive; WT yeast gro inh: inactive; G6PDH counter: inactive; Diaph inh CS: inactive

What do the screens show for `O=C(Nc1ccc(N2CCN(C(=O)c3ccc(Cl)cc3)CC2)cc1)c1ccc([N+](=O)[O-])o1`?
Diaphorase act: inactive; L major viab: 100; WT yeast gro inh: inactive; G6PDH counter: inactive; Diaph inh CS: inactive

How did O=C(/C=C\c1ccc2c(c1)OCO2)Nc1c2c(nn1-c1ccc(Cl)cc1)CSC2 do in these assays?
Diaphorase act: inactive; L major viab: 95.3; WT yeast gro inh: inactive; G6PDH counter: inactive; Diaph inh CS: inactive

How did Cc1ccc(-c2n[nH]c(=S)n2/N=C/C=C/c2ccccc2[N+](=O)[O-])cc1 do in these assays?
Diaphorase act: inactive; L major viab: inactive; WT yeast gro inh: inactive; G6PDH counter: inactive; Diaph inh CS: 55

Results for CN(C)c1ccc(/C=C(/C(=O)c2ccc(Cl)cc2Cl)n2cncn2)cc1 ?
Diaphorase act: inactive; L major viab: 51; WT yeast gro inh: inactive; G6PDH counter: inactive; Diaph inh CS: inactive

What do the screens show for `c1ccc(CCCCNCC2COc3ccccc3O2)cc1` (stereo not drawn)?
Diaphorase act: inactive; L major viab: 87; WT yeast gro inh: inactive; G6PDH counter: inactive; Diaph inh CS: inactive

What do the screens show for `O=C(CN1CCN(c2ncc(C(F)(F)F)cc2Cl)CC1)N1CCN(c2ncc(C(F)(F)F)cc2Cl)CC1`?
Diaphorase act: inactive; L major viab: 50.3; WT yeast gro inh: 73.1; G6PDH counter: inactive; Diaph inh CS: inactive

Results for CC(=O)Nc1ccc(S(=O)(=O)N2CCSC2c2ccc(Cl)cc2)cc1 (stereo not drawn) ?
Diaphorase act: inactive; L major viab: inactive; WT yeast gro inh: 78.0; G6PDH counter: inactive; Diaph inh CS: inactive

What do the screens show for `O=C(NCCc1ccccc1)C1CCN(C2CCN(C(=O)CC3=CCCCC3)CC2)CC1`?
Diaphorase act: inactive; L major viab: inactive; WT yeast gro inh: inactive; G6PDH counter: inactive; Diaph inh CS: inactive

Results for O=C1c2ccccc2-n2c1nc1ccccc1c2=O ?
Diaphorase act: inactive; L major viab: 100; WT yeast gro inh: 66; G6PDH counter: inactive; Diaph inh CS: inactive

Results for Cc1cccc(C)c1NC1=C(Cl)C(=O)OC1OC(C)C (stereo not drawn) ?
Diaphorase act: inactive; L major viab: 50; WT yeast gro inh: inactive; G6PDH counter: inactive; Diaph inh CS: inactive

What do the screens show for `CCN(CC)CCCNC(=O)C1c2ccccc2Oc2ccccc21`?
Diaphorase act: inactive; L major viab: inactive; WT yeast gro inh: inactive; G6PDH counter: inactive; Diaph inh CS: inactive

What do the screens show for `COc1ccc(NC(=O)CC2C(=O)N(C)C(=S)N2Cc2ccc3c(c2)OCO3)cc1` (stereo not drawn)?
Diaphorase act: inactive; L major viab: inactive; WT yeast gro inh: inactive; G6PDH counter: inactive; Diaph inh CS: inactive

How did COC(=O)CNC(=O)/C=C/c1ccc(OC)cc1 do in these assays?
Diaphorase act: inactive; L major viab: inactive; G6PDH counter: inactive; Diaph inh CS: inactive

How did CC(C)CCN(C(=O)Nc1ccccc1)C(C)c1cccs1 (stereo not drawn) do in these assays?
Diaphorase act: inactive; L major viab: 83.3; WT yeast gro inh: inactive; G6PDH counter: inactive; Diaph inh CS: inactive

What do the screens show for `CC1CCCC(C)N1C(=O)COc1ccc([N+](=O)[O-])cc1Cl` (stereo not drawn)?
Diaphorase act: inactive; L major viab: inactive; WT yeast gro inh: inactive; G6PDH counter: inactive; Diaph inh CS: inactive

What do the screens show for `CCOC(=O)c1c(NC(=O)COc2ccccc2)sc2c1CC(C)(C)NC2(C)C`?
Diaphorase act: inactive; L major viab: inactive; WT yeast gro inh: inactive; G6PDH counter: inactive; Diaph inh CS: inactive

How did COc1ccc2cc3cc(C(=O)Nc4ccc5c(c4)OCO5)oc3nc2c1 do in these assays?
Diaphorase act: inactive; L major viab: 100; WT yeast gro inh: inactive; G6PDH counter: inactive; Diaph inh CS: inactive

How did Cc1ccc2c(CC(=O)NNC(=O)c3ccccc3)coc2c1 do in these assays?
Diaphorase act: inactive; L major viab: 55; WT yeast gro inh: inactive; G6PDH counter: inactive; Diaph inh CS: inactive

What do the screens show for `COc1ccc(/C=N/Nc2ncnc3c2[nH]c2ccccc23)c(OC)c1OC`?
Diaphorase act: inactive; L major viab: 66; WT yeast gro inh: inactive; G6PDH counter: inactive; Diaph inh CS: inactive

What do the screens show for `CC1=CC(C)(C)Nc2ccc(OC(=O)C(Cc3ccccc3)N3C(=O)c4ccccc4C3=O)cc21` (stereo not drawn)?
Diaphorase act: inactive; L major viab: 99; WT yeast gro inh: inactive; G6PDH counter: inactive; Diaph inh CS: inactive

How did O=C(/C=C/c1ccc2c(c1)OCCCO2)c1ccccc1O do in these assays?
Diaphorase act: inactive; L major viab: inactive; WT yeast gro inh: 66.9; G6PDH counter: inactive; Diaph inh CS: inactive

What do the screens show for `Cc1ccccc1C1C(C#N)=C2N=C(N)c3c(sc4c3CCCCC4)N2C2=C1C(=O)CC(C)(C)C2` (stereo not drawn)?
Diaphorase act: inactive; L major viab: 62; WT yeast gro inh: inactive; G6PDH counter: inactive; Diaph inh CS: inactive

Results for CCCn1c2ccc(/C(C)=N\O)cc2c2cc(/C(C)=N/O)ccc21 ?
Diaphorase act: inactive; L major viab: 59.4; WT yeast gro inh: inactive; G6PDH counter: inactive; Diaph inh CS: inactive

How did NC(=NCCc1ccc(Cl)cc1)NS(=O)(=O)c1ccc(F)cc1 do in these assays?
Diaphorase act: inactive; L major viab: inactive; WT yeast gro inh: inactive; G6PDH counter: inactive; Diaph inh CS: inactive

Screens from PubChem.
